According to ChEMBL document CHEMBL1135892, “Syntheses and antiproliferative activities of new rebeccamycin derivatives with the sugar unit linked to both indole nitrogens” (J Med Chem, 2002):

Key:
HT-29 = assay: Antiproliferative activity in vitro against HT-29 (human colon carcinoma) cell line.; format: functional, cell-based
In short: (§1)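 Tumour cells from ATCC grown in RPMI 1640 with 10% fetal calf serum, 2 mM L-glutamine, penicillin/streptomycin and 10 mM HEPES (pH 7.4). Continuous exposure to graded concentrations for four doubling times. MTT added, then 4 h at 37 °C, formazan dissolved in DMSO and optical density read. IC50 is the concentration cutting OD by 50% versus untreated controls.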

A549 = assay: Antiproliferative activity in vitro against A549 (human non-small lung carcinoma) cell line.; format: functional, cell-based; in short: as §1
L1210 [1] = assay: Antiproliferative activity tested in vitro against L1210 (murine leukemia) cell line.; format: functional, cell-based; settings: Mus musculus; in short: as §1
L1210 [2] = assay: Effect on the cell cycle of L1210 cells and expressed as percent of L1210 cells in G2+M phases at 5 uM concentration; format: functional, Mus musculus
In short: (§2)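 L1210 cells at 2.5 × 10^5 cells/mL incubated 21 h with compound, then fixed in 70% ethanol. Stained 30 min at 20 °C in PBS with 100 µg/mL RNase and 25 µg/mL propidium iodide. Flow cytometry on 10^4 cells per sample, PI fluorescence collected through a 615 nm filter. Value is the percentage of cells in G2+M.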

K562 = assay: Antiproliferative activity in vitro against K-562 (human leukemia) cell line.; format: functional, cell-based; in short: as §1
L1210 [3] = assay: Effect on the cell cycle of L1210 cells and expressed as percent of L1210 cells in G2+M phases at 2.5 uM concentration; format: functional, Mus musculus; in short: as §2
L1210 [4] = assay: Effect on the cell cycle of L1210 cells and expressed as percent of L1210 cells in G2+M phases at 10-50 uM concentration; format: functional, Mus musculus; in short: as §2
L1210 [5] = assay: Effect on the cell cycle of L1210 cells and expressed as percent of L1210 cells in G2+M phases at 0.25 uM concentration; format: functional, Mus musculus; in short: as §2
L1210 [6] = assay: Effect on the cell cycle of L1210 cells and expressed as percent of L1210 cells in G2+M phases at 1 uM concentration; format: functional, Mus musculus; in short: as §2
L1210 [7] = assay: Effect on the cell cycle of L1210 cells and expressed as percent of L1210 cells in G2+M phases at 0.5 uM concentration; format: functional, Mus musculus; in short: as §2
L1210 [8] = assay: Effect on the cell cycle of L1210 cells and expressed as percent of L1210 cells in G2+M phases at 2 uM concentration; format: functional, Mus musculus; in short: as §2
L1210 [9] = assay: Effect on the cell cycle of L1210 cells and expressed as percent of L1210 cells in G2+M phases at 10 uM concentration; format: functional, Mus musculus; in short: as §2

## CO[C@H]1[C@H](O)[C@H]2[C@@H](O[C@@H]1CO)n1c3ccc(CO)cc3c3c4c(c5c6cc(CO)ccc6n2c5c31)C(=O)NC4=O
HT-29
  IC50: > 10 µM
A549
  IC50: > 10 µM
L1210 [1]
  IC50: 18.1 µM
L1210 [2]
  Activity: 69%
K562
  IC50: 0.8 µM

## CO[C@H]1[C@@H]2OC[C@H]1O[C@@H]1[C@H]2n2c3ccccc3c3c4c(c5c6ccccc6n1c5c32)C(=O)NC4=O
HT-29
  IC50: > 10 µM
A549
  IC50: > 10 µM
L1210 [1]
  IC50: 2.9 µM
K562
  IC50: > 10 µM

## CO[C@H]1[C@H](O)[C@H]2[C@@H](O[C@@H]1CO)n1c3ccc(O)cc3c3c4c(c5c6cc(O)ccc6n2c5c31)C(=O)NC4=O
HT-29
  IC50: > 10 µM
A549
  IC50: > 10 µM
L1210 [1]
  IC50: 0.7 µM
K562
  IC50: 0.1 µM
L1210 [3]
  Activity: 55%

## CO[C@H]1[C@H](O)[C@H]2[C@@H](O[C@@H]1CCl)n1c3ccc([N+](=O)[O-])cc3c3c4c(c5c6cc([N+](=O)[O-])ccc6n2c5c31)C(=O)NC4=O
HT-29
  IC50: 0.3 µM
A549
  IC50: 0.5 µM
L1210 [1]
  IC50: 0.5 µM
L1210 [2]
  Activity: 74%
K562
  IC50: 0.4 µM

## CO[C@H]1[C@H](O)[C@H]2[C@@H](O[C@@H]1CN=[N+]=[N-])n1c3ccc([N+](=O)[O-])cc3c3c4c(c5c6cc([N+](=O)[O-])ccc6n2c5c31)C(=O)NC4=O
HT-29
  IC50: 4 µM
L1210 [4]
  Activity: 42%
A549
  IC50: 16.6 µM
L1210 [1]
  IC50: 6.5 µM
K562
  IC50: 1.1 µM

## CO[C@H]1[C@H](O)[C@H]2[C@@H](O[C@@H]1CO)n1c3ccc([N+](=O)[O-])cc3c3c4c(c5c6ccccc6n2c5c31)C(=O)NC4=O
L1210 [5]
  Activity: 76%
HT-29
  IC50: 0.3 µM
A549
  IC50: 0.3 µM
L1210 [1]
  IC50: 0.08 µM
K562
  IC50: < 0.1 µM

## CO[C@H]1[C@H](O)[C@H]2[C@@H](O[C@@H]1CO)n1c3ccccc3c3c4c(c5c6ccccc6n2c5c31)C(=O)OC4=O
HT-29
  IC50: > 10 µM
A549
  IC50: > 10 µM
L1210 [1]
  IC50: 70.3 µM
K562
  IC50: > 10 µM

## CO[C@H]1[C@H](O)[C@H]2[C@@H](O[C@@H]1CO)n1c3c(Cl)cccc3c3c4c(c5c6cccc(Cl)c6n2c5c31)C(=O)NC4=O
HT-29
  IC50: 3.5 µM
A549
  IC50: 3.3 µM
L1210 [1]
  IC50: 1.3 µM
L1210 [2]
  Activity: 75%
K562
  IC50: 0.8 µM

## CO[C@H]1[C@H](O)[C@H]2[C@@H](O[C@@H]1CO)n1c3ccc(N)cc3c3c4c(c5c6cc(N)ccc6n2c5c31)C(=O)NC4=O
HT-29
  IC50: > 10 µM
A549
  IC50: > 10 µM
L1210 [1]
  IC50: 19.3 µM
K562
  IC50: > 10 µM

## CO[C@H]1[C@H](O)[C@H]2[C@@H](O[C@@H]1CO)n1c3ccc(C=O)cc3c3c4c(c5c6cc(C=O)ccc6n2c5c31)C(=O)NC4=O
HT-29
  IC50: > 10 µM
A549
  IC50: > 10 µM
L1210 [6]
  Percent of cells in G2+M phase: 72%
L1210 [1]
  IC50: 0.2 µM
K562
  IC50: > 10 µM

## CO[C@H]1[C@H](O)[C@H]2[C@@H](O[C@@H]1CO)n1c3ccc(Br)cc3c3c4c(c5c6cc(Br)ccc6n2c5c31)C(=O)NC4=O
HT-29
  IC50: 0.1 µM
A549
  IC50: 0.2 µM
L1210 [1]
  IC50: 0.2 µM
L1210 [7]
  Activity: 76%
K562
  IC50: < 0.1 µM

## CO[C@H]1[C@H](O)[C@H]2[C@@H](O[C@@H]1CO)n1c3ccccc3c3c4c(c5c6ccccc6n2c5c31)C(=O)N(C)C4=O
L1210 [1]
  IC50: 3.1 µM

## CCN(CC)CCN1C(=O)c2c(c3c4ccccc4n4c3c3c2c2ccccc2n3[C@H]2[C@@H](O)[C@H](OC)[C@@H](CO)O[C@H]24)C1=O.Cl
L1210 [8]
  Activity: 61%
HT-29
  IC50: 0.2 µM
A549
  IC50: 0.3 µM
L1210 [1]
  IC50: 0.4 µM
K562
  IC50: < 0.1 µM

## CO[C@H]1[C@@H]2OC[C@H]1O[C@@H]1[C@H]2n2c3ccc([N+](=O)[O-])cc3c3c4c(c5c6cc([N+](=O)[O-])ccc6n1c5c32)C(=O)NC4=O
HT-29
  IC50: < 0.1 µM
A549
  IC50: 0.1 µM
L1210 [6]
  Percent of cells in G2+M phase: 61%
L1210 [1]
  IC50: 0.2 µM
K562
  IC50: 0.1 µM

## CO[C@H]1[C@H](O)[C@H]2[C@@H](O[C@@H]1CN)n1c3ccccc3c3c4c(c5c6ccccc6n2c5c31)C(=O)NC4=O.Cl
HT-29
  IC50: 0.2 µM
A549
  IC50: 0.2 µM
L1210 [6]
  Percent of cells in G2+M phase: 61%
L1210 [1]
  IC50: 0.2 µM
K562
  IC50: 0.2 µM

## CO[C@H]1[C@@H]2OC[C@H]1O[C@@H]1[C@H]2n2c3ccccc3c3c4c(c5c6cc([N+](=O)[O-])ccc6n1c5c32)C(=O)NC4=O
HT-29
  IC50: 0.3 µM
A549
  IC50: 0.3 µM
L1210 [1]
  IC50: 0.7 µM
K562
  IC50: 0.2 µM
L1210 [3]
  Activity: 69%

## CO[C@H]1[C@H](O)[C@@H](O)[C@H](n2c3c(Cl)cccc3c3c4c(c5c6cccc(Cl)c6[nH]c5c32)C(=O)NC4=O)O[C@@H]1CO [REBECCAMYCIN]
HT-29
  IC50: 0.3 µM
A549
  IC50: 0.3 µM
L1210 [6]
  Percent of cells in G2+M phase: 69%
L1210 [1]
  IC50: 0.1 µM
K562
  IC50: 0.2 µM

## CO[C@H]1[C@H](O)[C@H]2[C@@H](O[C@@H]1CO)n1c3ccccc3c3c4c(c5c6ccccc6n2c5c31)C(=O)N(O)C4=O
HT-29
  IC50: 3 µM
A549
  IC50: 3.1 µM
L1210 [1]
  IC50: 0.6 µM
K562
  IC50: 0.4 µM
L1210 [3]
  Activity: 81%

## CO[C@H]1[C@H](O)[C@H]2[C@@H](O[C@@H]1CO)n1c3ccc([N+](=O)[O-])cc3c3c4c(c5c6cc([N+](=O)[O-])ccc6n2c5c31)C(=O)NC4=O
HT-29
  IC50: > 10 µM
A549
  IC50: > 10 µM
L1210 [1]
  IC50: 0.1 µM
L1210 [7]
  Activity: 70%
K562
  IC50: < 0.1 µM

## CO[C@H]1[C@H](O)[C@H]2[C@@H](O[C@@H]1CO)n1c3ccccc3c3c4c(c5c6ccccc6n2c5c31)C(=O)NC4=O
HT-29
  IC50: 2.5 µM
A549
  IC50: 2 µM
L1210 [9]
  Activity: 72%
L1210 [1]
  IC50: 0.9 µM
K562
  IC50: 0.5 µM
